According to PMC9720105 (Redox Biology, 2022):

Assays:
KEAP1 in HEK293T cells = KEAP1 in HEK293T cells (Homo sapiens, UniProt Q14145); assay: KEAP1 degradation in HEK293T cells; type: cell-based; conditions: for KEAP1 degradation / expression: 48 h
KEAP1 in HCA7 cells = KEAP1 in HCA7 cells (Homo sapiens, UniProt Q14145); assay: KEAP1 degradation in HCA7 cells; type: cell-based; conditions: 48 h
Outline: (§1)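 HEK293T, HCA7 and A549 cells were grown in DMEM with 10% FBS and pen/strep; BEAS-2B in LHC-9 with pen/strep; all at 37 °C, 10% CO₂. Cells were exposed to test compound for 48 h, lysed, run on 4–12% SDS-PAGE and transferred to nitrocellulose. Blocking was 5% skim milk for 1 h at RT. Probes were anti-KEAP1, CRBN, NQO1 or HO-1, with HRP anti-β-actin loading control and HRP secondaries. Blots represent 3 independent experiments.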

[1] = test system: NRF2 downstream targets, NQO1 and HO-1; assay: NQO1 and HO-1 protein levels in HEK293T and HCA7 cell lines; type: cell-based; conditions: 48 h
Outline: as §1

[2] = test system: HepG2 ARE-luciferase reporter cells; assay: ARE-luciferase activity assay; type: cell-based; conditions: 48 h, 14: maximum at 1 μM
[3] = test system: NQO1, TALDO1, and GCLM mRNA in BEAS-2B cells; assay: Quantitative RT-PCR of antioxidant genes in BEAS-2B cells; type: cell-based, human; conditions: 0.13 μM, 48 h
Outline: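 BEAS-2B cells were treated with 0.13 μM test compound for 48 h. RNA was extracted, reverse transcribed (SuperScript IV) and quantified by SYBR Green qPCR. Expression was normalized to 18S by the delta-delta-Ct method. Three independent experiments, each in technical triplicate; mean and S.D.; unpaired t-test.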

BEAS-2B cells proteome = assay: Label-free quantitative MS proteomics in BEAS-2B cells; type: cell-based, human; conditions: 0.13 μM, 48 h, vs DMSO
Outline: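 BEAS-2B cells received DMSO or 0.13 μM test compound for 48 h, then were lysed in 5% SDS/50 mM TEAB. 20 μg protein was processed on S-traps (chloroacetamide alkylation), digested with trypsin/Lys-C and cleaned on SDB stage tips. About 100 ng peptide ran on a 48 min C18 gradient, timsTOF DIA-PASEF. Library-free search against human UniProt, 1% precursor FDR, MaxLFQ quantitation. Hits: >1.5-fold versus DMSO, adjusted P <0.01.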

BEAS-2B cells = assay: Flow cytometric detection of cell viability after tBHP; type: cell-based, human; conditions: 50 μM tBHP
Outline: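 BEAS-2B cells (LHC-9 with pen/strep) were seeded at 1.2 × 10⁴ cells/well overnight, pre-treated with test compound for 24 h, then given 50 μM tBHP for 24 h. Harvested cells were stained with 1 μg/mL propidium iodide. Gating used FSC-A/SSC-A to exclude debris and FSC-H/FSC-A to exclude doublets. Viability was % PI-negative cells. Three independent assays, single points each; mean and S.D.; unpaired t-test.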

[4] = target: recombinant KEAP1-Kelch domain (Homo sapiens, UniProt Q14145); assay: biochemical; type: binding
recombinant KEAP1-Kelch domain, sequence (Q14145 312-624): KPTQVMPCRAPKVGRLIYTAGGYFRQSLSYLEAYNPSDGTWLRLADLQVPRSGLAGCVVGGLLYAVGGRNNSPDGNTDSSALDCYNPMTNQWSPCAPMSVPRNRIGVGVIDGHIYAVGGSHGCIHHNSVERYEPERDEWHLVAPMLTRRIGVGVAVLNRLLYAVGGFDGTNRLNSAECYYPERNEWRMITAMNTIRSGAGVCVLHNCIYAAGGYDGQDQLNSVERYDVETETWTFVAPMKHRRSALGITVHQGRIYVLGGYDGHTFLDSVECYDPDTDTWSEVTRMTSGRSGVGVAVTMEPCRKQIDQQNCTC

KEAP1 in BEAS-2B cells = KEAP1 in BEAS-2B cells (Homo sapiens, UniProt Q14145); assay: KEAP1 degradation in BEAS-2B cells; type: cell-based
KEAP1 in BEAS-2B cells, sequence (Q14145 whole entry, the tested form may be a part): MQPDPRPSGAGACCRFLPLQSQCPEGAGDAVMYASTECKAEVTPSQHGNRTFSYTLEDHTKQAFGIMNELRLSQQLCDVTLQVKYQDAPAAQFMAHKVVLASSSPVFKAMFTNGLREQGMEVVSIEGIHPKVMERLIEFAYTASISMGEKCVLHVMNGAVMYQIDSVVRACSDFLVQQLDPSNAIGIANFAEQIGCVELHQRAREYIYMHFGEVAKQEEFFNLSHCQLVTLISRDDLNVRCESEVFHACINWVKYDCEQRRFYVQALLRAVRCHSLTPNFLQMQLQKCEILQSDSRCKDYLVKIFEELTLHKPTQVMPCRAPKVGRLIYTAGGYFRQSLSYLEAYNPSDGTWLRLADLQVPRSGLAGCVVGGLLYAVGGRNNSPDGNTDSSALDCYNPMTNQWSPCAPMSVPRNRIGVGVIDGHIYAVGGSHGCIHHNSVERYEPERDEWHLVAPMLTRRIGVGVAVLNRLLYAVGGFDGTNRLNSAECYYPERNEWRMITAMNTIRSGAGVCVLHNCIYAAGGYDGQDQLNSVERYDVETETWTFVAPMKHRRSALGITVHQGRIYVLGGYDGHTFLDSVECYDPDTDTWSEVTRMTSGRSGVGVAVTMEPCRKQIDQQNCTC

[5] = target: KEAP1 (G333C mutation in the KEAP1-Kelch domain) in A549 cells (Homo sapiens, UniProt Q14145, G333C); assay: KEAP1 degradation in A549 cells; type: cell-based; conditions: 48 h
KEAP1 (G333C mutation in the KEAP1-Kelch domain) in A549 cells, sequence (Q14145 whole entry G333C, the tested form may be a part): as the sequence (Q14145 whole entry, the tested form may be a part) above, with G333C counted along it
Outline: as §1

CRBN = CRBN (Homo sapiens, UniProt Q96SW2); assay: CRBN levels by immunoblotting; type: cell-based; conditions: HEK293T, HCA7, BEAS-2B, and A549 cells, 48 h
CRBN, sequence (Q96SW2 whole entry): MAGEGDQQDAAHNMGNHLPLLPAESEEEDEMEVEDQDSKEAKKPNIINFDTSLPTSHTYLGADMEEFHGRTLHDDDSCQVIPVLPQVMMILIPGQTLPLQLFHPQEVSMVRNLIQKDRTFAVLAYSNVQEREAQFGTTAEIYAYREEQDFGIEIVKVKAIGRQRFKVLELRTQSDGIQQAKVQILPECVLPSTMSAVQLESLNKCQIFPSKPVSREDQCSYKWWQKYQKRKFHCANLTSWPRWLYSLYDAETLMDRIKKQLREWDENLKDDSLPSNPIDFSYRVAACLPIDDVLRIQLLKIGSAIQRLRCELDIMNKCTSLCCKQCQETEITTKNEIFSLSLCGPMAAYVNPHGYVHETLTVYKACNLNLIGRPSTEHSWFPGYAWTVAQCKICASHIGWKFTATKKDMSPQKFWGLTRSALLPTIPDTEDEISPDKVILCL
Outline: as §1

[6] = test system: NQO1 and GCLM in BEAS-2B cells; assay: NQO1 and GCLM protein expression in BEAS-2B cells; type: cell-based, human; conditions: 48 h, all tested concentrations

KEAP1 in HCA7 cells, sequence (Q14145 whole entry): as the sequence (Q14145 whole entry, the tested form may be a part) above
KEAP1 in HEK293T cells, sequence (Q14145 whole entry): as the sequence (Q14145 whole entry, the tested form may be a part) above

KEAP1 degradation / expression (KEAP1 in HEK293T cells; HEK293T cells) | KEAP1 degradation / expression (KEAP1 in HCA7 cells) | Structure (SMILES) | HO-1 protein expression [1] | NQO1 protein expression [1] | induction of luciferase signal compared to the DMSO control group [2] | mRNA induction of GCLM [3] [fold] | mRNA induction of NQO1 [3] [fold] | mRNA induction of TALDO1 [3] [fold] | ABHD4 abundance (proteomics) (BEAS-2B cells proteome) | abundance of KEAP1 (proteomics) (BEAS-2B cells proteome) | rescue of cell viability from tBHP, comparison of 14 and 2 (BEAS-2B cells; between 500 and 16 nM) | further results
no impact | no impact | COc1cc(C(CC(=O)OC(C)(C)C)c2ccc(C)c(CN3C[C@@H](C)Oc4ccccc4S3(=O)=O)c2)cc2nnn(C)c12 (stereo partly drawn) [Compound 17, tert-Butyl 3-(7-methoxy-1-methyl-1H-benzo[d][1,2,3]triazol-5-yl)-3-(4-methyl-3-(((R)-4-methyl-1,1-dioxido-3,4-dihydro-2H-benzo[b][1,4,5]oxathiazepin-2-yl)methyl)phenyl)propanoate] | no impact | no impact |  |  |  |  |  |  |  | 
 |  | COc1cc(C(CC(=O)O)c2ccc(C)c(CN3C[C@@H](C)Oc4ccccc4S3(=O)=O)c2)cc2nnn(C)c12 (stereo partly drawn) [Compound 2, 3-(7-Methoxy-1-methyl-1H-benzo[d][1,2,3]triazol-5-yl)-3-(4-methyl-3-(((R)-4-methyl-1,1-dioxido-3,4-dihydro-2H-benzo[b][1,4,5]oxathiazepin-2-yl)methyl)phenyl)propanoic acid] |  |  | 5- to 6 fold | 2 | 4 | 2 | not upregulated | did not affect KEAP1 expression | equal potent | 
robust degradation of KEAP1 | robust degradation of KEAP1 | Cc1ccc(C(CC(=O)O)c2cc(OCCCCCCCNc3cccc4c3C(=O)N(C3CCC(=O)NC3=O)C4=O)c3c(c2)nnn3C)cc1CN1C[C@@H](C)Oc2ccccc2S1(=O)=O (stereo partly drawn) [Compound 14, 3-(7-((7-((2-(2,6-Dioxopiperidin-3-yl)-1,3-dioxoisoindolin-4-yl)amino)heptyl)oxy)-1-methyl-1H-benzo[d][1,2,3]triazol-5-yl)-3-(4-methyl-3-(((R)-4-methyl-1,1-dioxido-3,4-dihydro-2H-benzo[b][1,4,5]oxathiazepin-2-yl)methyl)phenyl)propanoic acid] | upregulated | upregulated | 3.5 fold | 2 | 4 | 2 | significantly upregulated | significantly reduced the abundance of KEAP1 | equal potent | IC50 [4]: 46 nM; KEAP1 degradation at longer time points (KEAP1 in HEK293T cells; HEK293T cells, 48 h and 72 h, comparison of 8 and 14): degraded KEAP1 more efficiently at 48 and 72 h compared to 8; hook effect observed at concentrations higher than (KEAP1 in HEK293T cells; HEK293T cells, dose titration 0.01–8 μM, 24 h): higher than 1 μM; Dmax at 1 µM (KEAP1 in HEK293T cells; HEK-293T, read-out: maximum degradation (Dmax)): 94%; Dmax at 0.0625 µM (KEAP1 in BEAS-2B cells): 90%; KEAP1 degradation [5]: did not degrade KEAP1; CRBN levels (CRBN): no change in CRBN levels; increased expression of NQO1 and GCLM, compared with KEAP1 inhibitor 2 [6]: equipotent; ZFP91 abundance (proteomics) (BEAS-2B cells proteome): Off-target degradation of ZFP91; abundance of other Kelch domain proteins KBTBD4, KLHDC2, and KLHL11 (proteomics) (BEAS-2B cells proteome): not impacted; rescue of cell viability from tBHP, comparison of 14 and 2 (BEAS-2B cells; concentrations lower than 16 nM): less effective
no impact | no impact | Cc1ccc(C(CC(=O)OC(C)(C)C)c2cc(OCCCCCCCNc3cccc4c3C(=O)N(C3CCC(=O)NC3=O)C4=O)c3c(c2)nnn3C)cc1CN1C[C@@H](C)Oc2ccccc2S1(=O)=O (stereo partly drawn) [Compound 16, tert-Butyl 3-(7-((7-((2-(2,6-Dioxopiperidin-3-yl)-1,3-dioxoisoindolin-4-yl)amino)heptyl)oxy)-1-methyl-1H-benzo[d][1,2,3]triazol-5-yl)-3-(4-methyl-3-(((R)-4-methyl-1,1-dioxido-3,4-dihydro-2H-benzo[b][1,4,5]oxathiazepin-2-yl)methyl)phenyl)propanoate] | no impact | no impact |  |  |  |  |  |  |  | 
